Drawing on ChEMBL document CHEMBL1687796, “Synthesis and spectrum of the neoglycoside ACHN-490” (2010), this text covers MIC, MIC50 and MIC90 for two compounds.

For orientation: MIC50 means an inhibitory concentration at the 50% level, which refers to growth in some studies and to a panel of isolates in others. Lower therefore signals greater potency. The MIC90 is the lowest concentration that inhibits either 90% of growth or 90% of the strains tested, depending on the study. Low readings indicate higher susceptibility, high ones lower susceptibility.

For assay [1], the system named is Staphylococcus aureus. As to the kind of experiment: Antibacterial activity against aminoglycoside-resistant Staphylococcus aureus expressing APH(2'') + AAC(6') by broth microdilution method. The format is functional. In a few lines: (§1)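 MICs were measured by broth microdilution following CLSI guidance. The strains formed a 25-strain screening panel with diverse aminoglycoside resistance mechanisms. The panel included Gram-negative and S. aureus strains carrying key aminoglycoside-modifying enzymes, strains with altered permeability or efflux, and an armA ribosomal methyltransferase strain.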

The subject of assay [2] is Acinetobacter baumannii. As to the kind of experiment: Antibacterial activity against Acinetobacter baumannii ATCC 19606 by broth microdilution method. The format is functional. The conditions noted are these: ATCC 19606 = CIP 70.34 = JCM 6841. The procedure, abridged:
as §1

In assay [3] the test system is Pseudomonas aeruginosa. As to the kind of experiment: Antibacterial activity against wild type Pseudomonas aeruginosa expressing efflux pump by broth microdilution method. The format is functional. The procedure, abridged: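 MIC was determined by CLSI broth microdilution, read in μg/ml. The strain came from a 25-strain screening panel with diverse aminoglycoside resistance mechanisms. The panel included strains with changes in permeability or efflux, key aminoglycoside-modifying enzymes and an armA methyltransferase strain.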
Background: Dilution methods test growth across graded concentrations, often in twofold steps.

Assay [4] relates to Pseudomonas aeruginosa. As to the kind of experiment: Antibacterial activity against Pseudomonas aeruginosa expressing AAC(6')-2 by broth microdilution method. The assay is classed as functional.
Assay [5] concerns Escherichia coli. In words: Antibacterial activity against Escherichia coli by broth microdilution method. The format is functional. In a few lines: (§2)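 MICs were determined by CLSI broth microdilution against clinical isolate panels that included aminoglycoside-resistant isolates. […] MIC90 was derived per group and not calculated when n was <10. Imipenem, ceftobiprole, ciprofloxacin and tigecycline MICs were also determined for the resistant isolates.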

Assay [6] deals with Klebsiella sp. As to the kind of experiment: Antibacterial activity against Klebsiella spp. by broth microdilution method. The format is functional. In a few lines:
as §2

For assay [7], the system named is Proteus mirabilis. As to the kind of experiment: Antibacterial activity against Proteus mirabilis by broth microdilution method. The assay is classed as functional. In a few lines: as §2
Assay [8] has as its system Serratia sp. As to the kind of experiment: Antibacterial activity against Serratia spp. by broth microdilution method. The assay is classed as functional. The conditions noted are these: Serratia sp. (in: enterobacteria). The procedure, abridged:
as §2

In assay [9] the test system is Klebsiella aerogenes. As to the kind of experiment: Antibacterial activity against aminoglycoside-resistant Enterobacter aerogenes expressing AAC(6')-1 by broth microdilution method. The assay is classed as functional. The procedure, abridged:
(§3)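 Clinical aminoglycoside-resistant isolates were each carrying a single aminoglycoside-modifying enzyme. […] MICs were determined by CLSI broth microdilution.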

Assay [10] deals with Enterobacter cloacae. In words: Antibacterial activity against aminoglycoside-resistant Enterobacter cloacae expressing AAC(6')-1 by broth microdilution method. The assay is classed as functional. The procedure, abridged:
as §3

Assay [11] concerns Klebsiella oxytoca. In words: Antibacterial activity against aminoglycoside-resistant Klebsiella oxytoca expressing AAC(6')-1 by broth microdilution method. The assay is classed as functional. In a few lines:
as §3

Assay [12] deals with Serratia marcescens. As to the kind of experiment: Antibacterial activity against aminoglycoside-resistant Serratia marcescens expressing AAC(6')-1 by broth microdilution method. The format is functional. The procedure, abridged:
as §3

Assay [13] deals with Staphylococcus aureus. As to the kind of experiment: Antibacterial activity against aminoglycoside-resistant Staphylococcus aureus expressing ANT(4',4'')-2 by broth microdilution method. The assay is classed as functional. The procedure, abridged:
as §3

In assay [14] the test system is Staphylococcus epidermidis. As to the kind of experiment: Antibacterial activity against aminoglycoside-resistant Staphylococcus epidermidis expressing ANT(4',4'')-2 by broth microdilution method. The assay is classed as functional. In a few lines:
as §3

Assay [15] relates to Staphylococcus aureus. As to the kind of experiment: Antibacterial activity against aminoglycoside-resistant Staphylococcus aureus expressing APH(2'') + AAC(6')-1 by broth microdilution method. The format is functional. The procedure, abridged: as §3
The subject of assay [16] is Klebsiella pneumoniae. As to the kind of experiment: Antibacterial activity against Klebsiella pneumoniae ATCC 10031 by broth microdilution method. The format is functional. In a few lines:
as §1

The subject of assay [17] is Serratia marcescens. As to the kind of experiment: Antibacterial activity against aminoglycoside-resistant Serratia marcescens expressing ANT(2''), AAC(6') by broth microdilution method. The format is functional. The procedure, abridged: as §1
Assay [18] concerns Staphylococcus aureus. As to the kind of experiment: microbe, parasite or virus in culture.
Assay [19] concerns Escherichia coli. In words: Antibacterial activity against aminoglycoside-resistant Escherichia coli expressing AAC(3)-2 by broth microdilution method.
Assay [20] has as its system Escherichia coli. As to the kind of experiment: Antibacterial activity against aminoglycoside-resistant Escherichia coli expressing ANT(3)-2 by broth microdilution method. The assay is classed as functional. In a few lines: as §3

In brackets after ≈: the same amount, converted by molar mass. Where only a bound is given, the exact number is not on record here.

`NCC[C@H](O)C(=O)N[C@@H]1C[C@H](N)[C@@H](O[C@H]2O[C@H](CN)[C@@H](O)[C@H](O)[C@H]2O)[C@H](O)[C@H]1O[C@H]1O[C@H](CO)[C@@H](O)[C@H](N)[C@H]1O` [AMIKACIN]: the MIC in [1] was 64 µg/mL; in assay [2], 16 µg/mL (≈ 27.3 µM); in assay [3], 4 µg/mL (≈ 6.83 µM); in [4] it was 4 µg/mL (≈ 6.83 µM); in [9], 30 µg/mL (≈ 51.2 µM); in assay [10], 30 µg/mL (≈ 51.2 µM). The MIC is 30 µg/mL (≈ 51.2 µM) in [11]; 30 µg/mL (≈ 51.2 µM) in assay [12]; 13 µg/mL (≈ 22.2 µM) in [13]; 13 µg/mL (≈ 22.2 µM) in [14]; 18 µg/mL in assay [15]; 0.5 µg/mL (≈ 0.854 µM) in [16]. The values for the MIC in assay [17], in assay [18] and in assay [19] were 8 µg/mL (≈ 13.7 µM), more than 64 µg/mL and 4 µg/mL (≈ 6.83 µM), respectively. Also, the MIC50 in [5] was 16 µg/mL (≈ 27.3 µM); in assay [6], 32 µg/mL (≈ 54.6 µM); in assay [7], 8 µg/mL (≈ 13.7 µM); in [8] it was 8 µg/mL (≈ 13.7 µM). For the same compound, the MIC90 is 32 µg/mL (≈ 54.6 µM) in assay [5], more than 64 µg/mL in assay [6] and 64 µg/mL (≈ 109 µM) in [7].
Regarding `CN[C@@H]1[C@@H](O)[C@@H](O[C@@H]2[C@@H](O)[C@H](O[C@H]3OC(CNCCO)=CC[C@H]3N)[C@@H](N)C[C@H]2NC(=O)[C@@H](O)CCN)OC[C@]1(C)O` [PLAZOMICIN], the MIC in assay [1] is 4 µg/mL; in assay [2], 8 µg/mL (≈ 13.5 µM); in assay [3] it was 4 µg/mL (≈ 6.75 µM); in assay [4], 2 µg/mL (≈ 3.37 µM); in assay [9], 1 µg/mL (≈ 1.69 µM); in assay [10] it was 1 µg/mL (≈ 1.69 µM). Also, the MIC in assay [11] worked out at 1 µg/mL (≈ 1.69 µM); in assay [12], 1 µg/mL (≈ 1.69 µM); in assay [13] it was 1 µg/mL (≈ 1.69 µM); in [14], 1 µg/mL (≈ 1.69 µM); in assay [15] it was 1 µg/mL; in assay [16], 0.25 µg/mL (≈ 0.422 µM). Moreover, the MIC in assay [20] was 2 µg/mL (≈ 3.37 µM); in assay [17], 2 µg/mL (≈ 3.37 µM); in assay [18], 1 µg/mL (≈ 1.69 µM). In addition, the MIC50 was 1 µg/mL (≈ 1.69 µM) in assay [5], 0.5 µg/mL (≈ 0.844 µM) in assay [6], 4 µg/mL (≈ 6.75 µM) in [7] and 1 µg/mL (≈ 1.69 µM) in assay [8]. For the same compound, the figures for the MIC90 in [5], in [6] and in [7] were 2 µg/mL (≈ 3.37 µM), 1 µg/mL (≈ 1.69 µM) and 8 µg/mL (≈ 13.5 µM), respectively.
